Measurements as given in ChEMBL document CHEMBL4152200, “Targeting the entrance channel of NNIBP: Discovery of diarylnicotinamide 1,4-disubstituted 1,2,3-triazoles as novel HIV-1 NNRTIs with high potency against wild-type and E138K mutant virus” (Eur J Med Chem, 2018).

Columns and labels:
[1] = test system: Human immunodeficiency virus 1; test: Antiviral activity against wild-type HIV-1 3B infected in human MT4 cells assessed as inhibition of viral replication after 5 days by MTT assay; assay type: functional, organism-based; details: Human immunodeficiency virus 1, 3B, MT4, 120 h
[2] = test system: Human immunodeficiency virus 1; test: Antiviral activity against HIV-1 RES056 harboring reverse transcriptase K103N/Y181C double mutant infected in human MT4 cells assessed as inhibition of viral replication after 5 days by MTT assay; assay type: functional, organism-based; details: Human immunodeficiency virus 1, RES056, MT4, 120 h
[3] = (§1) Cytotoxicity against human MT4 cells assessed as decrease in cell viability after 5 days by MTT assay; assay type: cell-based; details: MT4 cells
Method in brief: (§2)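 Mock-infected MT-4 cells, exponentially growing, seeded with compound in culture medium without virus; run in parallel with the antiviral assay. Viability read spectrophotometrically by MTT reduction five days later.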

[4] = Selectivity index, ratio of CC50 for human MT4 cells to EC50 for HIV1 harboring reverse transcriptase F227L/V106A mutant; assay type: toxicity; details: read-out: Ratio CC50/EC50
Method in brief: (§3)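 SI is CC₅₀ divided by EC₅₀, both by MTT after 5 days in MT-4 cells. CC₅₀ comes from mock-infected cultures run in parallel and is the concentration reducing their viability by 50%. EC₅₀ comes from cultures infected with the given mutant strain at 100–300 CCID₅₀.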

[5] = Selectivity index, ratio of CC50 for human MT4 cells to EC50 for HIV1 harboring reverse transcriptase E138K mutant; assay type: toxicity; details: read-out: Ratio CC50/EC50; method in brief: as §3
[6] = Selectivity index, ratio of CC50 for human MT4 cells to EC50 for HIV1 harboring reverse transcriptase Y181C mutant; assay type: toxicity; details: read-out: Ratio CC50/EC50; method in brief: as §3
[7] = Selectivity index, ratio of CC50 for human MT4 cells to EC50 for HIV1 harboring reverse transcriptase L100I mutant; assay type: toxicity; details: read-out: Ratio CC50/EC50; method in brief: as §3
[8] = test system: Human immunodeficiency virus 1; test: Antiviral activity against HIV1 harboring reverse transcriptase F227L/V106A double mutant infected in human MT4 cells assessed as inhibition of viral replication after 5 days by MTT assay; assay type: functional, organism-based; details: Human immunodeficiency virus 1, MT4, 120 h
[9] = test system: Human immunodeficiency virus 1; test: Resistance factor, ratio of EC50 for HIV1 harboring reverse transcriptase L100I mutant to EC50 for wild-type HIV-1 3B; assay type: functional
Method in brief: (§4)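 Resistance fold is EC₅₀ against the mutant strain divided by EC₅₀ against WT IIIB. Both EC₅₀ values come from the 5-day MTT protection assay in MT-4 cells infected with 100–300 CCID₅₀ of virus.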

[10] = test system: Human immunodeficiency virus 1; test: Resistance factor, ratio of EC50 for HIV1 harboring reverse transcriptase E138K mutant to EC50 for wild-type HIV-1 3B; assay type: functional; method in brief: as §4
[11] = test system: Human immunodeficiency virus 1; test: Antiviral activity against wild-type HIV-1 NL4-3 infected in human TZM-bl cells assessed as inhibition of viral replication after 2 days by bright Glo-luciferase reporter gene assay; assay type: functional, organism-based; details: Human immunodeficiency virus 1, NL4-3, TZM-bl, 48 h
Method in brief: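 TZM-bl cells infected with 800 TCID₅₀ of NL4-3 in the presence of a range of compound concentrations; single-round infection. After 2 days medium removed, Bright-Glo added and luminescence read. EC₅₀ is the concentration giving a 50% fall in relative light units relative to virus-control wells. Mean ± SD from at least triplicate.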

[12] = test system: Human immunodeficiency virus 1; test: Antiviral activity against HIV1 harboring reverse transcriptase Y188L mutant infected in human MT4 cells assessed as inhibition of viral replication after 5 days by MTT assay; assay type: functional, organism-based; details: Human immunodeficiency virus 1, MT4, 120 h
Method in brief: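 MT-4 cells in exponential growth, resuspended into wells holding HIV-1 stock (IIIB, RES056 K103N/Y181C, F227L/V106A, L100I, K103N, E138K, Y181C or Y188L) at 100–300 CCID₅₀, or into mock-infected wells. Viability read by MTT reduction to formazan, measured spectrophotometrically 5 days post-infection. EC₅₀ is the concentration giving 50% protection against virus-induced cytotoxicity.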

[13] = Selectivity index, ratio of CC50 for human MT4 cells to EC50 for wild-type HIV1 3B; assay type: toxicity; details: read-out: Ratio CC50/EC50
Method in brief: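 Wild-type HIV-1 IIIB at 100–300 CCID50 added to MT-4 cells with compound, with mock-infected wells in parallel. MTT viability was read at day 5. […] SI = CC50/EC50.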

[14] = Selectivity index, ratio of CC50 for human MT4 cells to EC50 for HIV1 harboring reverse transcriptase K103N mutant; assay type: toxicity; details: read-out: Ratio CC50/EC50; method in brief: as §3
TZM = test: Cytotoxicity against human TZM-bl cells by CytoTox-Glo reagent-based assay; assay type: cell-based
Method in brief: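 TZM-bl cells exposed to compound at various concentrations. Cytotoxicity measured by CytoTox-Glo assay.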

MT4 = test: as §1; assay type: cell-based; details: mt4, 120 h; method in brief: as §2
[15] = Selectivity index, ratio of CC50 for human MT4 cells to EC50 for HIV1 harboring reverse transcriptase Y188L mutant; assay type: toxicity; details: read-out: Ratio CC50/EC50; method in brief: as §3
[16] = test system: Human immunodeficiency virus 1; test: Resistance factor, ratio of EC50 for HIV1 harboring reverse transcriptase K103N mutant to EC50 for wild-type HIV-1 3B; assay type: functional; method in brief: as §4
[17] = test system: Human immunodeficiency virus 1; test: Antiviral activity against HIV1 harboring reverse transcriptase K103N mutant infected in human MT4 cells assessed as inhibition of viral replication after 5 days by MTT assay; assay type: functional, organism-based; details: Human immunodeficiency virus 1, MT4, 120 h
[18] = Selectivity index, ratio of CC50 for human TZM-bl cells to EC50 for wild-type HIV-1 NL4-3 infected in human TZM-bl cells; assay type: toxicity, cell-based; details: read-out: Ratio CC50/EC50
Method in brief: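 SI is CC₅₀ divided by EC₅₀ in TZM-bl cells. CC₅₀ from CytoTox-Glo assay, averaged from two independent tests. EC₅₀ from single-round infection with 800 TCID₅₀ NL4-3, luciferase luminescence read at 2 days and expressed relative to virus controls.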

[19] = molecular target: Human immunodeficiency virus type 1 reverse transcriptase (Human immunodeficiency virus 1, UniProt Q72547); test: Inhibition of wild-type HIV1 reverse transcriptase assessed as decrease in digoxigenin and biotin-dUTP incorporation in to DNA using poly(A)/oligo(dT)15 as template/primer after 1 hr by ELISA
Method in brief: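 Kit ELISA on wild-type HIV-1 RT with poly(A)·oligo(dT)15 as template/primer and digoxigenin- and biotin-labelled dUTP. Incorporated label detected with peroxidase-conjugated anti-digoxigenin antibody and ABTS substrate. IC₅₀ is the concentration inhibiting biotin-dUTP incorporation by 50%.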

[20] = test system: Human immunodeficiency virus 1; test: Resistance factor, ratio of EC50 for HIV1 harboring reverse transcriptase F227L/V106A mutant to EC50 for wild-type HIV-1 3B; assay type: functional; method in brief: as §4
[21] = test system: Human immunodeficiency virus 1; test: Resistance factor, ratio of EC50 for HIV1 harboring reverse transcriptase Y188L mutant to EC50 for wild-type HIV-1 3B; assay type: functional; method in brief: as §4
[22] = test system: Human immunodeficiency virus 1; test: Antiviral activity against HIV1 harboring reverse transcriptase E138K mutant infected in human MT4 cells assessed as inhibition of viral replication after 5 days by MTT assay; assay type: functional, organism-based; details: Human immunodeficiency virus 1, MT4, 120 h
[23] = test system: Human immunodeficiency virus 1; test: Antiviral activity against HIV1 harboring reverse transcriptase Y181C mutant infected in human MT4 cells assessed as inhibition of viral replication after 5 days by MTT assay; assay type: functional, organism-based; details: Human immunodeficiency virus 1, MT4, 120 h
[24] = test system: Human immunodeficiency virus 1; test: Antiviral activity against HIV1 harboring reverse transcriptase L100I mutant infected in human MT4 cells assessed as inhibition of viral replication after 5 days by MTT assay; assay type: functional, organism-based; details: Human immunodeficiency virus 1, MT4, 120 h
[25] = test system: Human immunodeficiency virus 1; test: Resistance factor, ratio of EC50 for HIV1 harboring reverse transcriptase Y181C mutant to EC50 for wild-type HIV-1 3B; assay type: functional; method in brief: as §4

Row | Compound | EC50 [1] | EC50 [2] | CC50 at 120 h [3] | selectivity ratio [4] | selectivity ratio [5] | selectivity ratio [6] | selectivity ratio [7] | EC50 [8] | Ratio EC50 [9] | Ratio EC50 [10] | EC50 [11] | EC50 [12] | selectivity ratio [14] | CC50 (TZM) | CC50 (MT4) | selectivity ratio [15] | Ratio EC50 [16] | EC50 [17] | selectivity ratio [18] | IC50 [19] | other results
1 | Cc1ccnc2c1NC(=O)c1cccnc1N2C1CC1 [NEVIRAPINE] | 0.26 µM | > 15 µM | > 15 µM | – | – | – | – | – | – | – | – | – | – | – | – | – | – | – | – | – | –
2 | O=C1Nc2ccc(Cl)cc2[C@@](C#CC2CC2)(C(F)(F)F)O1 [EFAVIRENZ] | – | – | > 6.34 µM | – | – | – | – | – | – | – | – | – | – | – | – | – | – | – | – | – | –
3 | Cc1cc(C)c(Oc2cc(Nc3ccc(C#N)cc3)ncc2C(=O)NCc2cn(CC(=O)N3CCCC3)nn2)c(C)c1 | 0.02 µM | 1.43 µM | – | 245 | 4190 | 686 | 60 | 0.24 µM | 48 | 0.7 | 0.024 µM | 1.48 µM | 214 | > 221 µM | 58.1 µM | 39 | 13.5 | 0.27 µM | > 9.2 | 2.7 µM | selectivity ratio [13]: 2900; Ratio EC50 [20]: 12; Ratio EC50 [21]: 74; EC50 [22]: 0.014 µM; EC50 [23]: 0.085 µM; EC50 [24]: 0.96 µM; Ratio EC50 [25]: 4.3
4 | Cc1cc(/C=C/C#N)cc(C)c1Nc1ccnc(Nc2ccc(C#N)cc2)n1 [RILPIVIRINE] | – | – | – | – | – | – | – | – | – | – | – | – | – | > 341 µM | – | – | – | – | – | – | –
5 | Cc1cc(C)c(Oc2cc(Nc3ccc(C#N)cc3)ncc2C(=O)NCc2cn(CC(=O)N3CCOCC3)nn2)c(C)c1 | 0.02 µM | 15.7 µM | – | 297 | 6800 | 761 | 30 | 0.61 µM | 306.5 | 1.4 | 0.02 µM | 7.16 µM | 473 | > 215 µM | 181 µM | 25 | 19 | 0.38 µM | > 10.8 | 1.57 µM | Ratio EC50 [20]: 30.5; Ratio EC50 [21]: 358; EC50 [22]: 0.027 µM; EC50 [23]: 0.24 µM; EC50 [24]: 6.13 µM; Ratio EC50 [25]: 12
